Data on 9 compounds can be found in ChEMBL document CHEMBL4425145, “Discovery of New Anti-Schistosomal Hits by Integration of QSAR-Based Virtual Screening and High Content Screening” (J Med Chem, 2016).

Data set [1] deals with Schistosoma mansoni. The experiment in a line: Antischistosomal activity against Schistosoma mansoni BH schistosomula assessed as morphological changes at 20 uM after 48 hrs by HCS microscopic analysis. In kind it is functional, organism-based. Put shortly:
(§1)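 Cercariae vortexed at maximum speed for 5 min to shed tails and transform to schistosomula. Larvae resuspended in Medium 169 at 120 per well and held overnight under 5% CO2 before dosing. Exposed 48 h at 20 μM, vehicle DMSO 0.625%. Automated bright-field HCS imaging; Bayesian phenotype and motility scores adjusted to DMSO control wells on each plate.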

Data set [2] deals with Schistosoma mansoni. The experiment in a line: Antischistosomal activity against Schistosoma mansoni BH schistosomula assessed as inhibition of parasite motility after 48 hrs by HCS microscopic analysis. In kind it is functional, organism-based. Put shortly: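 Schistosomula obtained from cercariae by vortex tail shedding (5 min), held overnight in Medium 169 under 5% CO2 at 120 per well. Dosed at 0.31–20 μM against DMSO 0.625% for 48 h. Motility taken by automated bright-field imaging as average object displacement, adjusted to DMSO control wells. EC50 from a four-parameter logistic fit.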

For data set [3], the system named is Schistosoma mansoni. The experiment in a line: Antischistosomal activity against Schistosoma mansoni BH schistosomula assessed as inhibition of parasite motility at 20 uM after 48 hrs by HCS microscopic analysis. The class given is functional, organism-based. Put shortly: as §1
Data set [4] has as its target T1, Thioredoxin glutathione reductase (Schistosoma mansoni, UniProt Q962Y6).
T1 sequence (Q962Y6 whole entry): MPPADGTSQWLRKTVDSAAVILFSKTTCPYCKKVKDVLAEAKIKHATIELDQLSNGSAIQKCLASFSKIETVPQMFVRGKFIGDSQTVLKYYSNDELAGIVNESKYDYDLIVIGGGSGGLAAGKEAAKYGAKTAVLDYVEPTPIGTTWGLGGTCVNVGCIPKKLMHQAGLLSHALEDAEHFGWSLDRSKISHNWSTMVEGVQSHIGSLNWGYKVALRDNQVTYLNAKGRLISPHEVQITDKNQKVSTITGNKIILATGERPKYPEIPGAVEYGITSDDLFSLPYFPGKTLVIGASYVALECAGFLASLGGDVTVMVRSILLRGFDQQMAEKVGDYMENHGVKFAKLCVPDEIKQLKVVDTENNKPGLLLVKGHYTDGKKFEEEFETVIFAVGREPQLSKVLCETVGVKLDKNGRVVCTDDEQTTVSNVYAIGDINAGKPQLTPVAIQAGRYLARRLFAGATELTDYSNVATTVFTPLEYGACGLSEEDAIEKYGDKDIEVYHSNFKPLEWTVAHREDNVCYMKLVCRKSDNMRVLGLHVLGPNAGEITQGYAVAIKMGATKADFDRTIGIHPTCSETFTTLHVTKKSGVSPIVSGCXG
The experiment in a line: Inhibition of Schistosoma mansoni TGR.

Another data set addresses T2, Papain (Carica papaya, UniProt P00784).
T2 sequence (P00784 whole entry): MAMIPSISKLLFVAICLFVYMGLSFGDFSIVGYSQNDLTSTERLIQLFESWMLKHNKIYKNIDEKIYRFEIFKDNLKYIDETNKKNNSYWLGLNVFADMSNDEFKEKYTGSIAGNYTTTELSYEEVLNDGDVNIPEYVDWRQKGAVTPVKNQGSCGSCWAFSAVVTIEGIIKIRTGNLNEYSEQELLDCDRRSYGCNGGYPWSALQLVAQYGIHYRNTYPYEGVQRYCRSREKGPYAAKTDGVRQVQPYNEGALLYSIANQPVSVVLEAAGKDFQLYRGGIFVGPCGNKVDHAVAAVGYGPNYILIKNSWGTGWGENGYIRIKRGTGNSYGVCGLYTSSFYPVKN
The experiment in a line: Inhibition of papaya papain using Z-FR-AMC fluorogenic peptide substrate preincubated for 5 mins followed by substrate addition. Put shortly:
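Papain (5 μg/mL) in 100 mM sodium acetate, pH 3.5, at 37 °C. Pre-incubated 5 min with compound at 20 and 100 μM, then reaction started with 50 μM Z-FR-AMC fluorogenic substrate. E-64 used as positive control.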

The test system of data set [5] is Schistosoma mansoni. The experiment in a line: Antischistosomal activity against adult female Schistosoma mansoni BH assessed as inhibition of parasite motility at 20 to 100 uM after 48 to 72 hrs in absence of 0.01% triton X-100 by colloidal aggregation assay. The class given is functional, organism-based. Put shortly:
(§2)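 Perfused adult worms held singly in complete DMEM at 37 °C, 5% CO2. Incubated with compound at 20 and 100 μM, with or without Triton X-100 (0.01%). HCS motility measured at 48 and 72 h, and activity with detergent compared with activity without it.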

Data set [6] deals with Schistosoma mansoni. The experiment in a line: Antischistosomal activity against adult male Schistosoma mansoni BH assessed as inhibition of parasite motility at 20 to 100 uM after 48 to 72 hrs in absence of 0.01% triton X-100 by colloidal aggregation assay. In kind it is functional, organism-based. Put shortly: as §2
Data set [7] deals with Schistosoma mansoni. The experiment in a line: Antischistosomal activity against adult female Schistosoma mansoni BH assessed as inhibition of parasite motility up to 72 hrs by HCS microscopic analysis. In kind it is functional, organism-based. Put shortly: (§3)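 Adult worms perfused from portal hepatic and mesenteric veins of Swiss mice 42–49 days after percutaneous infection with 150 ± 10 cercariae. Worms held singly in DMEM with 10% FCS and 2 mM L-glutamine overnight at 37 °C, 5% CO2. Exposed to 0.10–100 μM against 0.1% DMSO, imaged at 0, 24, 48 and 72 h. Motility from image-overlap AdjustedRandIndex; EC50 from dose-response curves.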

For data set [8], the system named is Schistosoma mansoni. The experiment in a line: Antischistosomal activity against adult male Schistosoma mansoni BH assessed as inhibition of parasite motility up to 72 hrs by HCS microscopic analysis. The class given is functional, organism-based. Put shortly:
as §3

Data set [9] concerns Schistosoma mansoni. The experiment in a line: Antischistosomal activity against adult female Schistosoma mansoni BH assessed as inhibition of parasite motility at 20 to 100 uM after 48 to 72 hrs in presence of 0.01% triton X-100 by colloidal aggregation assay. The class given is functional, organism-based. Put shortly:
as §2

Data set [10] can be described thus: Cytotoxicity against human WSS1 cells assessed as reduction in cell viability after 48 hrs by resazurin assay. In kind it is cell-based. Put shortly:
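Human kidney WSS-1 epithelial cells grown in DMEM (4.5 g/L glucose, 10% FBS, gentamicin) and seeded at 5×10^4 cells/mL. Dosed 20 h later at 0.2–400 μM for 48 h at 37 °C, 5% CO2. Resazurin (final 0.01 mg/mL) added 4 h before the end; resorufin fluorescence read at ex 560/em 590 nm. Viability taken relative to DMSO (0.2–0.8%); CC50 from a four-parameter logistic fit.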

In data set [11] the test system is Schistosoma mansoni. The experiment in a line: Antischistosomal activity against adult male Schistosoma mansoni BH assessed as inhibition of parasite motility at 20 to 100 uM after 48 to 72 hrs in presence of 0.01% triton X-100 by colloidal aggregation assay. In kind it is functional, organism-based. Put shortly: as §2
For data set [12], the system named is Schistosoma mansoni. The experiment in a line: Antischistosomal activity against adult male Schistosoma mansoni BH assessed as inhibition of parasite motility after 72 hrs by HCS microscopic analysis. The class given is functional, organism-based. Put shortly:
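Adult worms perfused from portal hepatic and mesenteric veins of Swiss mice 42–49 days after percutaneous infection with 150 ± 10 cercariae; males placed singly in wells in DMEM with 10% fetal calf serum, 2 mM L-glutamine, penicillin and streptomycin; held overnight at 37 °C, 5% CO2. Exposed to 0.10–100 μM, DMSO 0.1% control. Image-based motility (overlap index) read at 72 h; EC50 from dose-response.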

Data set [13] concerns Schistosoma mansoni. The experiment in a line: Antischistosomal activity against Schistosoma mansoni BH schistosomula assessed as multiple vacuole appearance at 20 uM after 48 hrs by HCS microscopic analysis. In kind it is functional, organism-based. Put shortly:
as §1

For data set [14], the system named is Schistosoma mansoni. The experiment in a line: Antischistosomal activity against Schistosoma mansoni BH schistosomula assessed as rounding appearance of schistosomula at 20 uM after 48 hrs by HCS microscopic analysis. In kind it is functional, organism-based. Put shortly: as §1
In data set [15] the test system is Schistosoma mansoni. The experiment in a line: Antischistosomal activity against Schistosoma mansoni BH schistosomula assessed as darkening of schistosomula at 20 uM after 48 hrs by HCS microscopic analysis. In kind it is functional, organism-based. Put shortly:
as §1

One may read the EC50 as the concentration that produces a half-maximal response. As a reminder, the IC50 is the concentration needed to halve the response being measured. The low end stands for higher potency, the high end for lower potency. Usually CC50 stands for the concentration giving 50% cytotoxicity.

Activity calls are given as the source filed them. The calls are words filed in the database; no cut-off is given here. Bounds are passed on as bounds.

As to `N#Cc1cn(-c2ccccc2)nc1-c1ccco1`, the result in the data set on Schistosoma mansoni [1] was Active. The concentration for a half-maximal effect (EC50) with Schistosoma mansoni [2] was above 20 µM. The “motility inhibition activity call” value in the data set with Schistosoma mansoni [3] is “Active”.

The compound `COc1ccc(C(=O)c2no[n+]([O-])c2C(=O)c2ccc(OC)cc2)cc1` yielded an IC50 in [4] of 0.1 µM.

Take `O=C(CSc1ccccn1)Nc1nonc1[N+](=O)[O-]`: in [4], the IC50 was 7.08 µM.

With `CC(=O)c1ccc(NCCC(=O)c2cccs2)cc1`, the outcome in the data set with Schistosoma mansoni [1] was Active. Besides, the 50% effective concentration (EC50) in the data set with Schistosoma mansoni [2] is above 20 µM. Moreover, in the data set on Schistosoma mansoni [3], the “motility inhibition activity call” value was “Active”.

Take `COc1ccc(/C=C/[N+](=O)[O-])cc1OC`: the result with Schistosoma mansoni [1] was Active. The same compound returned a concentration for half-maximal inhibition (IC50) against Papain above 100 µM. Further, the inhibition entry with Schistosoma mansoni [5], with Schistosoma mansoni [6], in the data set on Schistosoma mansoni [9] and in the data set on Schistosoma mansoni [11] was “Active” in each case. In addition, the results for the half-maximal effective concentration (EC50) in the data set on Schistosoma mansoni [7], in the data set with Schistosoma mansoni [8] and in the data set with Schistosoma mansoni [2] were 5.77 µM, 29.8 µM and above 20 µM, respectively. Moreover, in [10], the CC50 amounted to 17.5 µM. The “motility inhibition activity call” value with Schistosoma mansoni [3] was “Active”.

As to `O=C(C1CCCCC1)N1CC(=O)N2CCc3ccccc3C2C1` (stereo not drawn) [PRAZIQUANTEL], the EC50 with Schistosoma mansoni [7] stood at 0.64 µM; with Schistosoma mansoni [12], 0.22 µM; in the data set with Schistosoma mansoni [2] it was 1.9 µM. The CC50 in data set [10] was above 400 µM.

For the compound `O=C1CC(Sc2nnc[nH]2)C(=O)N1c1ccc(I)cc1` (stereo not drawn), the result with Schistosoma mansoni [1] was Active. The IC50 at Papain was above 100 µM. Besides, the EC50 in the data set with Schistosoma mansoni [7] was 17.9 µM; with Schistosoma mansoni [8], 10.2 µM; with Schistosoma mansoni [2], above 20 µM. Also, in data set [10], the CC50 was determined as 133 µM. For the same compound, the “motility inhibition activity call” value in the data set with Schistosoma mansoni [3] was “Active”.

Turning to `Cc1noc(/C=C/c2ccccn2)c1[N+](=O)[O-]`, the result in the data set on Schistosoma mansoni [1], in the data set on Schistosoma mansoni [13], with Schistosoma mansoni [14] and in the data set on Schistosoma mansoni [15] was Active. Moreover, the IC50 on Papain is above 100 µM. The inhibition entry in the data set on Schistosoma mansoni [5], in the data set with Schistosoma mansoni [6], in the data set on Schistosoma mansoni [9] and in the data set with Schistosoma mansoni [11] was “Active” throughout. Besides, the figures for the concentration for a half-maximal effect (EC50) in the data set with Schistosoma mansoni [7], with Schistosoma mansoni [8] and in the data set with Schistosoma mansoni [2] were 5.68 µM, 6.43 µM and 3.23 µM, respectively. For the same compound, the cytotoxic concentration (CC50) in [10] was 16.4 µM. For the same compound, the “motility inhibition activity call” value with Schistosoma mansoni [3] is “Active”.

As for `O=S(=O)(Cc1ccccc1)c1nc2ccccc2s1`, the outcome in the data set on Schistosoma mansoni [1], in the data set with Schistosoma mansoni [13], with Schistosoma mansoni [14] and in the data set on Schistosoma mansoni [15] was Active. The compound further came in with a half-inhibitory concentration (IC50) at Papain above 100 µM. Further, the inhibition result with Schistosoma mansoni [5], with Schistosoma mansoni [6], in the data set with Schistosoma mansoni [9] and with Schistosoma mansoni [11] was “Active” throughout. The EC50 with Schistosoma mansoni [7] was 4.91 µM; in the data set with Schistosoma mansoni [8] it was 21.1 µM; in the data set on Schistosoma mansoni [2] it was 2.62 µM. Moreover, in data set [10], the CC50 was 28.5 µM. Moreover, the “motility inhibition activity call” value in the data set with Schistosoma mansoni [3] is “Active”.
